pIC50, pKi: −log10 of the molar value.
Legend:
KB [1] = assay: In vitro antitumor activity against human KB cell line at 72 h; type: functional; details: read-out: ID50 (the source's name)
Procedure, shortened: (§1)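 Human HeLa (cervix carcinoma) and KB (oral epidermoid carcinoma) monolayers in Eagle's MEM with nonessential amino acids, Earle's BSS, 10% fetal calf serum and penicillin/streptomycin/kanamycin. Exponentially growing cells (5×10^5) were exposed to varying drug concentrations for 72 or 144 h and counted by Coulter counter. ID50 is the concentration giving 50% growth inhibition versus untreated controls.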

Adenosine deaminase [2] = target: T1, Adenosine deaminase (Bos taurus, UniProt P56658); assay: Inhibition constant (Ki) against calf intestine adenosine deaminase
T1 sequence (P56658 whole entry): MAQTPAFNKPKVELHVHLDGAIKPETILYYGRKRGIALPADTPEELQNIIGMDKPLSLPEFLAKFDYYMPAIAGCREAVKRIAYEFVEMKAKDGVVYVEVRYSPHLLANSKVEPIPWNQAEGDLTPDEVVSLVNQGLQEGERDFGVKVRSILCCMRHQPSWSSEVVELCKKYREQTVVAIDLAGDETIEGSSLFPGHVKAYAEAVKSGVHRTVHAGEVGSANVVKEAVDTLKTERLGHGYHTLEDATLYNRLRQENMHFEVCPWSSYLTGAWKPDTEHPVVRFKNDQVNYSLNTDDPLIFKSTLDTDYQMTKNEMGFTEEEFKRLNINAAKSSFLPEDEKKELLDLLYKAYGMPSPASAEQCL

KB [3] = assay: In vitro antitumor activity against human KB cell line at 144 h; type: functional; details: read-out: ID50 (the source's name); procedure, shortened: as §1
HeLa [4] = assay: In vitro antitumor activity against human HeLa cell line at 72 h; type: functional; details: read-out: ID50 (the source's name); procedure, shortened: as §1
L1210 = assay: In vitro antitumor activity against murine L1210 cell line at 72 h; type: functional; details: Mus musculus, L1210, 72 h; read-out: ID50 (the source's name)
P388 [5] = assay: In vitro antitumor activity against murine P388 cell line at 72 h; type: functional; details: Mus musculus, P388, 72 h; read-out: ID50 (the source's name)
P388 [6] = assay: In vitro antitumor activity against murine doxorubicin-resistant P388 cell line at 72 h; type: functional; details: Mus musculus, P388, 72 h; read-out: ID50 (the source's name)
HeLa [7] = assay: In vitro antitumor activity against human HeLa cell line at 144 hr; type: functional; details: read-out: ID50 (the source's name); procedure, shortened: as §1
Adenosine deaminase [8] = target: T2, Adenosine deaminase (Homo sapiens, UniProt P00813); assay: Inhibition constant (Ki) against Human erythrocyte adenosine deaminase
T2 sequence (P00813 whole entry): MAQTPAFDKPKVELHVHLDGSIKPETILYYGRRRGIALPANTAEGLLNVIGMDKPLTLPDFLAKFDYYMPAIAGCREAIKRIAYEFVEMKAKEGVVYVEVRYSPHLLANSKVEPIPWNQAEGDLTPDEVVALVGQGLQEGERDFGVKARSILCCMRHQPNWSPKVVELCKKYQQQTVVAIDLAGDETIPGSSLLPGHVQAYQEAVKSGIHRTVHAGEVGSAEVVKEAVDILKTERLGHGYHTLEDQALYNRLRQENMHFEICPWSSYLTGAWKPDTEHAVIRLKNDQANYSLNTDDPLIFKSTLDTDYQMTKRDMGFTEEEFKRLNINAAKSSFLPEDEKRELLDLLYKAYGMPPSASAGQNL

HeLa [9] = assay: In vitro antitumor activity against human HeLa cell line at 144 h; type: functional; details: read-out: ID50 (the source's name); procedure, shortened: as §1
P388 [10] = assay: In vitro antitumor activity against murine doxorubicin resistant P388 cell line at 72 h; type: functional; details: Mus musculus, P388, 72 h; read-out: ID50 (the source's name)

pIC50 (KB [1]) | pKi (Adenosine deaminase [2]) | pIC50 (KB [3]) | pIC50 (HeLa [4]) | pIC50 (L1210) | pIC50 (P388 [5]) | pIC50 (P388 [6]) | pIC50 (HeLa [7]) | pKi (Adenosine deaminase [8]) | SMILES | pIC50 (HeLa [9]) | pIC50 (P388 [10])
4.48 | 4.15 | 4.52 | 4.42 | 4.57 | 4.20 | 4.32 | 4.73 | 4.82 | CCCCCCC(C(C)O)n1cnc2c(N)cccc21 (centres undefined) | – | –
4.68 | 3.40 | 5.07 | 4.22 | 4.74 | 4.68 | – | – | 3.74 | CCCCCCC(C(C)O)n1ccc2c(N)ncnc21 (centres undefined) | 5.33 | 5.42
4.09 | – | 4.33 | 3.75 | 4.64 | 4.57 | – | – | 8.37 | CCCCCC[C@@H]([C@@H](C)O)n1cnc2c(N)ncnc21 [EHNA] | 4.63 | 4.87
4.05 | – | 4.60 | 4.34 | 4.63 | 4.90 | 4.97 | 4.56 | – | Nc1ncnc2c1ncn2[C@@H]1O[C@H](CO)[C@@H](O)[C@@H]1O [VIDARABINE] | – | –

SMILES | pIC50 (KB [1]) | pKi (Adenosine deaminase [2]) | pIC50 (KB [3]) | pIC50 (HeLa [4]) | pIC50 (L1210) | pIC50 (P388 [5]) | pIC50 (P388 [6]) | pIC50 (HeLa [7]) | pKi (Adenosine deaminase [8]) | pIC50 (HeLa [9]) | pIC50 (P388 [10])
CCCCCCC(C(C)O)n1cnc2c(N)nccc21 (centres undefined) | 4.50 | – | 5.26 | 3.85 | 4.73 | 4.66 | – | – | 8.20 | 4.73 | 4.72
CCCCCCC(C(C)O)n1cnc2c(N)ccnc21 (centres undefined) | 4.31 | – | 4.52 | 3.95 | 4.31 | 4.01 | – | – | 6.92 | 4.66 | 4.42

Reference: ChEMBL document CHEMBL1124034, “Adenosine deaminase inhibitors. Synthesis and biological activity of deaza analogues of erythro-9-(2-hydroxy-3-nonyl)adenine” (J Med Chem, 1988)
